Legend:
Rattus norvegicus [1] = assay: Maximum % decrease of blood glucose (deltaBG) was observed within 4 hour after administration orally at 1 mg/kg dose to fasted adult female rats versus a control group; type: functional; details: route oral
How it was run: (§1)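 Female Wistar rats (Chbb THOM, SPF, 200-220 g), fasted 24 h, dosed orally by gavage as suspension in 1.5% Tylose methylcellulose (10 mL/kg). Whole blood from retrobulbar plexus under light halothane, deproteinized with 0.33 M HClO4; glucose by hexokinase/G6PDH, hourly up to 4 h. % decrease vs control group (N = 7), Student's t-test, P ≤ 0.05.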

Rattus norvegicus [2] = assay: Maximum % decrease of blood glucose (deltaBG) was observed within 4 hour after administration orally at 10 mg/kg dose to fasted adult female rats versus a control group; type: functional; details: route oral; how it was run: as §1
Rattus norvegicus [3] = assay: Maximum % decrease of blood glucose (deltaBG) was observed within 4 hour after administration orally at 1 mg/kg dose to fasted adult female rats versus a control group; NS =' not significant'; type: functional, organism-based; design: dose 1 mg/kg; how it was run: as §1
Rattus norvegicus [4] = assay: Maximum % decrease of blood glucose (deltaBG) was observed within 4 hour after administration orally at 0.1 mg/kg dose to fasted adult female rats versus a control group; type: functional; details: route oral; how it was run: as §1
Rattus norvegicus [5] = assay: Maximum % decrease of blood glucose (deltaBG) was observed within 4 hour after administration orally at 0.5 mg/kg dose to fasted adult female rats versus a control group; type: functional; details: route oral; how it was run: as §1
Rattus norvegicus [6] = assay: Maximum % decrease of blood glucose (deltaBG) was observed within 4 hour after administration orally at 25 mg/kg dose to fasted adult female rats versus a control group; type: functional; details: route oral; how it was run: as §1
Rattus norvegicus [7] = assay: Maximum % decrease of blood glucose (deltaBG) was observed within 4 hour after administration orally at 25 mg/kg dose to fasted adult female rats versus a control group; NS =' not significant'; type: functional, organism-based; design: dose 25 mg/kg; how it was run: as §1
Rattus norvegicus [8] = assay: Maximum % decrease of blood glucose (deltaBG) was observed within 4 hour after administration orally at 5 mg/kg dose to fasted adult female rats versus a control group; type: functional; details: route oral; how it was run: as §1
Rattus norvegicus [9] = assay: Half-maximal effective dose was measured on rat blood glucose after administrating at 4 hr; type: functional; details: Rattus norvegicus, Blood, 4 h; read-out: ED50
How it was run: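 Adult fasted female Wistar rats (Chbb THOM, SPF, 200-220 g), food withdrawn 24 h; oral gavage of suspension in 1.5% Tylose (methylcellulose), 10 mL/kg. Retrobulbar blood under light halothane; glucose by hexokinase/G6PDH after HClO4 deproteinization, hourly to 4 h. ED50 from fit of glucose vs dose, y = b + [a × k/(k + x^nH)], Hill coefficient nH.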

Compound | Delta BG (Rattus norvegicus [1]) [%] | Delta BG (Rattus norvegicus [2]) [%] | further results
CCCC(NC(=O)Cc1ccc(C(=O)O)cc1)c1ccccc1OC (stereo not given) | -21 | -44 | 
O=C(O)c1ccc(CCNC(=O)c2cc(Cl)ccc2N2CCCCCCCCCC2)cc1 |  |  | Delta BG (Rattus norvegicus [3]): Not significant
COc1ccccc1C(C)NC(=O)Cc1ccc(C(=O)O)cc1 (stereo not given) |  | -21 | 
CCCCCC(NC(=O)Cc1ccc(C(=O)O)cc1)c1ccccc1N1CCCCC1 (stereo not given) | -29 |  | 
CCCC(NC(=O)Cc1ccc(C(=O)O)cc1)c1ccccc1 (stereo not given) |  | -18 | 
CC1CCN(c2ccc(Cl)cc2C(=O)NCCc2ccc(C(=O)O)cc2)CC1 |  |  | Delta BG (Rattus norvegicus [3]): Not significant
CCCCCCC(NC(=O)Cc1ccc(C(=O)O)c(OCC)c1)c1ccccc1N1CCCCC1 (stereo not given) | -21 |  | 
CCOc1cc(CC(=O)NC(CC2CCC2)c2ccccc2N2CCCCC2)ccc1C(=O)O (stereo not given) |  |  | Delta BG (Rattus norvegicus [4]): -27%
CC(NC(=O)Cc1ccc(C(=O)O)cc1)c1ccccc1N(C)C (stereo not given) |  | -20 | 
CCOc1cc(CC(=O)NC(c2ccccc2)c2ccccc2N2CCCCC2)ccc1C(=O)O (stereo not given) |  |  | Delta BG (Rattus norvegicus [5]): -40%; Delta BG (Rattus norvegicus [4]): -22%
O=C(Cc1ccc(C(=O)O)cc1)NC(c1ccccc1N1CCCCC1)C1CCCCC1 (stereo not given) | -27 |  | 
CCC[C@@H](NC(=O)Cc1ccc(C(=O)O)cc1)c1ccccc1N1CCCCC1 | -19 |  | 
CC(NC(=O)Cc1cccc(C(=O)O)c1)c1ccccc1N1CCCCC1 (stereo not given) |  |  | Delta BG (Rattus norvegicus [6]): -12%
CC1CCCN(c2ccc(Cl)cc2C(C)NC(=O)Cc2ccc(C(=O)O)cc2)C1 (stereo not given) |  | -34 | 
CCOc1cc(CC(=O)NC(C)c2ccccc2N2CCCCC2)ccc1C(=O)O (stereo not given) |  |  | Delta BG (Rattus norvegicus [4]): -27%
CCCC(NC(=O)Cc1ccc(C(=O)O)cc1)c1cc(Cl)ccc1N1CCCCC1 (stereo not given) | -17 |  | 
O=C(O)c1ccc(CCNC(=O)c2cc(Cl)ccc2N2CCCCCCC2)cc1 | -29 |  | 
COc1cc(CCNC(=O)c2cc(Cl)ccc2N2CCCCCCCC2)ccc1C(=O)O | -15 |  | 
CCCC(NC(=O)Cc1ccc(C(=O)O)cc1)c1ccccc1C1=CCCCC1 (stereo not given) |  | -48 | Delta BG (Rattus norvegicus [3]): Not significant
CCCC(CCCc1ccc(C(=O)O)cc1)c1ccccc1N1CCCCC1 (stereo not given) |  |  | Delta BG (Rattus norvegicus [7]): Not significant

Compound | Delta BG (Rattus norvegicus [1]) [%] | Delta BG (Rattus norvegicus [2]) [%] | further results
O=C(O)c1ccc(CCNC(=O)c2cc(Cl)ccc2N2CCCCC2)cc1 |  |  | Delta BG (Rattus norvegicus [3]): Not significant; Delta BG (Rattus norvegicus [8]): -37%
CCOc1cc(CC(=O)NC(CC2CCCCC2)c2ccccc2N2CCCCC2)ccc1C(=O)O (stereo not given) |  |  | Delta BG (Rattus norvegicus [4]): -23%
COc1ccc(Cl)cc1C(=O)NCCc1ccc(C(=O)O)cc1 [MEGLITINIDE] | -9 | -22 | ED50 (Rattus norvegicus [9]): 9.4 mg/kg
O=C(Cc1ccc(C(=O)O)cc1)NCc1cc(Cl)ccc1N1CCCCC1 |  | -37 | 
O=C(O)c1ccc(CCNC(=O)c2ccccc2N2CCCCCCCC2)cc1 | -9 |  | 
C=C(C)C[C@H](NC(=O)Cc1ccc(C(=O)O)c(OCC)c1)c1ccccc1N1CCCCC1 |  |  | Delta BG (Rattus norvegicus [4]): -43%
CCOc1cc(CC(=O)NC(Cc2ccccc2)c2ccccc2N2CCCCC2)ccc1C(=O)O (stereo not given) |  | -38 | 
CCOc1cc(CC(=O)NC(CC2CCCC2)c2ccccc2N2CCCCC2)ccc1C(=O)O (stereo not given) |  |  | Delta BG (Rattus norvegicus [4]): -17%
CCOc1cc(CC(=O)NC(CC2CC2)c2ccccc2N2CCCCC2)ccc1C(=O)O (stereo not given) |  |  | Delta BG (Rattus norvegicus [4]): -37%
O=C(Cc1ccc(C(=O)O)cc1)NC(Cc1ccccc1)c1ccccc1N1CCCCC1 (stereo not given) |  | -27 | 
CC1CCCN(c2ccccc2C(C)NC(=O)Cc2ccc(C(=O)O)cc2)C1 (stereo not given) | -27 | -42 | 
CC(NC(=O)Cc1ccc(S(=O)(=O)NC(=O)NC2CCCCC2)cc1)c1ccccc1N1CCCCC1 (stereo not given) |  |  | Delta BG (Rattus norvegicus [3]): Not significant; Delta BG (Rattus norvegicus [8]): -42%
CCCCCC(NC(=O)Cc1ccc(C(=O)O)c(OCC)c1)c1ccccc1N1CCCCC1 (stereo not given) |  |  | Delta BG (Rattus norvegicus [5]): -42%; Delta BG (Rattus norvegicus [4]): -13%
CC(NC(=O)Cc1ccc(C(=O)O)cc1)c1ccccc1N1CCCCCCCC1 (stereo not given) |  |  | Delta BG (Rattus norvegicus [7]): Not significant
CC(NC(=O)Cc1ccc(C(=O)O)cc1)c1cc(Cl)ccc1N1CCCCC1C (stereo not given) |  | -14 | 
O=C(Cc1ccc(C(=O)O)cc1)NCc1ccccc1N1CCCCC1 |  | -38 | 
CC(NC(=O)Cc1ccc(C(=O)O)cc1)c1cc(Cl)ccc1N1CCCCCCCC1 (stereo not given) |  |  | Delta BG (Rattus norvegicus [7]): Not significant
CCOc1cc(CCNC(=O)c2cc(Cl)ccc2OC)ccc1C(=O)O | -8 | -35 | 
CN(C)c1ccc(Cl)cc1C(=O)NCCc1ccc(C(=O)O)cc1 |  |  | Delta BG (Rattus norvegicus [6]): -28%
CC(C)(NC(=O)Cc1ccc(C(=O)O)cc1)c1ccccc1N1CCCCC1 |  | -34 | 
